# In ChEMBL document CHEMBL1949593, “Stilbene-chalcone hybrids: design, synthesis, and evaluation as a new class of antimalarial scaffolds that trigger cell death through stage specific apoptosis” (J Med Chem, 2012):
# Active and inactive are the calls of the source. The rule behind the calls is not given here.
# What was measured:
# Plasmodium falciparum [1] = test: Antimalarial activity against ring stage chloroquine-sensitive Plasmodium falciparum 3D7 infected in human O positive erythrocytes after 48 hrs by SYBR green 1 fluorescence assay; type: functional, organism-based; conditions: 3D7, 48 h
# Summary of the method: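 P. falciparum 3D7 in O+ human erythrocytes in complete RPMI with Albumax at 37 °C under 5% O2/5% CO2. Culture was sorbitol-synchronized to rings and plated at 2% hematocrit, 1% parasitemia. Drug range was 0–100 μM with 0.4% final DMSO, in triplicate. After 48 h, SYBR Green I fluorescence was read (ex 497/em 520 nm). IC50 was taken by visual matching of 50% growth inhibition.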
# [2] = Inhibition of Plasmodium falciparum falcipain-2 using benzyloxycarbonyl-Phe-Arg-7-amino-4-methyl coumarin hydrochloride as substrate preincubated for 10 mins prior substrate addition by fluorimetric assay
# Summary of the method: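 Recombinant falcipain-2 (2 μg) was preincubated 10 min at room temperature with or without compound, in triplicate. Buffer was 100 mM sodium acetate pH 5.5 with 10 mM DTT and 1% final DMSO. Z-Phe-Arg-AMC was then added at 10 μM final. AMC release was read at ex 355/em 460 nm. IC50 was taken by visual matching of 50% inhibition.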
# Plasmodium falciparum [3] = test: Growth inhibition of chloroquine-sensitive Plasmodium falciparum 3D7 schizonts at 6 uM treated for 8 hrs following washout incubated for 48 hrs in drug free medium by Giemsa staining; type: functional, organism-based
# Summary of the method: (§1)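 Highly synchronized 3D7 cultures were exposed by stage: rings 48 h, trophozoites 24 h, schizonts 8 h. After a media wash, cultures grew 48 h in drug-free complete RPMI, in triplicate. Giemsa smears were read by counting 3000 cells per stage; pycnotic parasites were scored nonviable. Inhibition is percent of drug-free control.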
# Plasmodium falciparum [4] = test: Induction of apoptosis in chloroquine-sensitive Plasmodium falciparum 3D7 trophozoites assessed as chromatin fragmentation at 6 uM at 18 hrs by Hoechst 33342 staining; type: functional, organism-based
# Summary of the method: (§2)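 3D7 trophozoite cultures were treated 18 or 24 h, and ring cultures 24, 42 or 48 h. Parasites were stained with Hoechst 33342 for 10 min at room temperature, washed with PBS, and smeared. Condensed or fragmented chromatin (blue, 460 nm) was viewed by fluorescence microscopy.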
# Plasmodium falciparum [5] = test: Antimalarial activity against chloroquine-sensitive Plasmodium falciparum 3D7 assessed as merozoites egress at 6 uM treated for 8 hrs followed by washout measured after 48 hrs by Giemsa staining; type: functional, organism-based
# Summary of the method: (§3)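 Highly synchronized 3D7 schizonts were exposed to drug for 8 h under normal culture conditions, alongside untreated controls. After a media wash, cultures were incubated for 48 h with or without drug. Giemsa-stained thin smears were examined microscopically for parasitemia and stage, and compared with control.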
# [6] = Resistance index, ratio of IC50 for ring stage chloroquine-resistant Plasmodium falciparum Dd2 to IC50 for ring stage chloroquine-sensitive Plasmodium falciparum 3D7; type: functional
# Plasmodium falciparum [7] = test: Induction of internucleosomal fragmentation in ring stage chloroquine-sensitive Plasmodium falciparum 3D7 at 6 uM at 24 hrs by Hoechst 33342 staining; type: functional, organism-based; summary of the method: as §2
# Plasmodium falciparum [8] = test: Induction of apoptosis in ring stage chloroquine-sensitive Plasmodium falciparum 3D7 assessed as nuclear condensation at 6 uM at 24 hrs by Giemsa staining; type: functional, organism-based
# Plasmodium falciparum [9] = test: Antimalarial activity against ring stage chloroquine-resistant Plasmodium falciparum Dd2 infected in human O positive erythrocytes after 48 hrs by SYBR green 1 fluorescence assay; type: functional, organism-based; conditions: Dd2, 48 h
# Summary of the method: (§4)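 Ring-stage cultures were sorbitol-synchronized in O+ human erythrocytes in RPMI 1640 with 0.5% Albumax, hypoxanthine and gentamicin, then plated at 2% hematocrit and 1% parasitemia. Drugs were tested at 0–100 μM (final DMSO 0.4%) in triplicate for 48 h at 37 °C under 5% O2/5% CO2/90% N2. Read-out was SYBR Green I (ex 497/em 520 nm). IC50 was read visually as 50% growth inhibition, with chloroquine as control.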
# Plasmodium falciparum [10] = test: Growth inhibition of chloroquine-sensitive Plasmodium falciparum 3D7 trophozoites at 6 uM treated for 24 hrs following washout incubated for 48 hrs in drug free medium by SYBR green 1-based fluorescence assay; type: functional, organism-based
# Summary of the method: (§5)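 Stage-specific exposure of synchronized 3D7: rings 48 h, trophozoites 24 h, schizonts 8 h. Drug was removed by media wash and cultures grew 48 h drug-free, in a separate triplicate set. Growth was read by SYBR Green I fluorescence and expressed as percent inhibition relative to drug-free control.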
# Plasmodium falciparum [11] = test: Induction of internucleosomal fragmentation in chloroquine-sensitive Plasmodium falciparum 3D7 trophozoites at 6 uM at 24 hrs by Hoechst 33342 staining; type: functional, organism-based; summary of the method: as §2
# Plasmodium falciparum [12] = test: Reduction in parasitemia of ring stage chloroquine-sensitive Plasmodium falciparum 3D7 at 6 uM after 48 hrs by Giemsa staining; type: functional, organism-based
# Plasmodium falciparum [13] = test: Reduction in parasitemia of chloroquine-sensitive Plasmodium falciparum 3D7 trophozoites at 6 uM after 48 hrs by Giemsa staining; type: functional, organism-based
# Plasmodium falciparum [14] = test: Growth inhibition of chloroquine-sensitive Plasmodium falciparum 3D7 schizonts at 6 uM treated for 8 hrs following washout incubated for 48 hrs in drug free medium by SYBR green 1-based fluorescence assay; type: functional, organism-based; summary of the method: as §5
# Plasmodium falciparum [15] = test: Antimalarial activity against ring stage chloroquine-resistant Plasmodium falciparum INDO infected in human O positive erythrocytes after 48 hrs by SYBR green 1 fluorescence assay; type: functional, organism-based; summary of the method: as §4
# Plasmodium falciparum [16] = test: Growth inhibition of chloroquine-sensitive Plasmodium falciparum 3D7 trophozoites at 6 uM treated for 24 hrs following washout incubated for 48 hrs in drug free medium by Giemsa staining; type: functional, organism-based; summary of the method: as §1
# Plasmodium falciparum [17] = test: Induction of apoptosis in ring stage chloroquine-sensitive Plasmodium falciparum 3D7 assessed as disruption of mitochondrial membrane potential at 6 uM by JC-1 staining; type: functional, organism-based
# Summary of the method: (§6)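 3D7 ring cultures were treated 24, 42 or 48 h, and trophozoite cultures 18 or 24 h. Parasites were stained with JC-1 for 20 min at 37 °C and viewed as wet mounts by fluorescence microscopy. Red-orange aggregate signal (590 nm) indicates intact ΔΨm; green monomer signal (525 nm) indicates dissipation.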
# Plasmodium falciparum [18] = test: Induction of apoptosis in chloroquine-sensitive Plasmodium falciparum 3D7 trophozoites assessed as chromatin condensation at 6 uM at 18 hrs by Hoechst 33342 staining; type: functional, organism-based; summary of the method: as §2
# Plasmodium falciparum [19] = test: Growth inhibition of ring stage chloroquine-sensitive Plasmodium falciparum 3D7 at 6 uM treated for 48 hrs following washout incubated for 48 hrs in drug free medium by SYBR green 1-based fluorescence assay; type: functional, organism-based; summary of the method: as §5
# Plasmodium falciparum [20] = test: Induction of apoptosis in chloroquine-sensitive Plasmodium falciparum 3D7 trophozoites assessed as disruption of mitochondrial membrane potential at 6 uM by JC-1 staining; type: functional, organism-based; summary of the method: as §6
# Plasmodium falciparum [21] = test: Induction of apoptosis in ring stage chloroquine-sensitive Plasmodium falciparum 3D7 assessed as chromatin condensation at 6 uM at 18 hrs by Hoechst 33342 staining; type: functional, organism-based
# Plasmodium falciparum [22] = test: Induction of apoptosis in ring stage chloroquine-sensitive Plasmodium falciparum 3D7 assessed as chromatin fragmentation at 6 uM at 18 hrs by Hoechst 33342 staining; type: functional, organism-based
# [23] = Therapeutic index, ratio of IC50 for human HeLa cells to IC50 for ring stage chloroquine-sensitive Plasmodium falciparum 3D7; type: cell-based; conditions: read-out: Ratio IC50
# Summary of the method: (§7)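 HeLa or L929 fibroblasts were seeded at 10^4 cells per well in RPMI with 10% FBS, left overnight, then exposed 24 h at 37 °C, 5% CO2. MTT was added for 3 h; formazan was dissolved in DMSO and read at 570 nm. IC50 came from dose–response curves. Index = IC50(mammalian)/IC50(Pf 3D7, SYBR Green assay).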
# Plasmodium falciparum [24] = test: Antimalarial activity against chloroquine-sensitive Plasmodium falciparum 3D7 assessed as inhibition of schizonts growth at 6 uM treated for 8 hrs followed by washout measured after 48 hrs by Giemsa staining; type: functional, organism-based; summary of the method: as §3
# Plasmodium falciparum [25] = test: Inhibition of RBC invasion of chloroquine-sensitive Plasmodium falciparum 3D7 schizonts at 6 uM treated for 8 hrs followed by washout measured after 48 hrs by Giemsa staining; type: functional, organism-based; summary of the method: as §3
# Plasmodium falciparum [26] = test: Induction of apoptosis in chloroquine-sensitive Plasmodium falciparum 3D7 trophozoites assessed as nuclear condensation at 6 uM at 24 hrs by Giemsa staining; type: functional, organism-based
# [27] = Resistance index, ratio of IC50 for ring stage chloroquine-resistant Plasmodium falciparum INDO to IC50 for ring stage chloroquine-sensitive Plasmodium falciparum 3D7; type: functional
# Plasmodium falciparum [28] = test: Growth inhibition of chloroquine-sensitive Plasmodium falciparum 3D7 trophozoites at 6 uM treated for 18 hrs followed by washout measured after 54 hrs by Giemsa staining; type: functional, organism-based
# Plasmodium falciparum [29] = test: Growth inhibition of ring stage chloroquine-sensitive Plasmodium falciparum 3D7 at 6 uM treated for 48 hrs followed by washout measured after 48 hrs by Giemsa staining; type: functional, organism-based; summary of the method: as §1
# [30] = Therapeutic index, ratio of IC50 for […] cells to IC50 for ring stage chloroquine-sensitive Plasmodium falciparum 3D7; type: cell-based; conditions: mouse, read-out: Ratio IC50; summary of the method: as §7
smiles,measurement,setting,value
COc1cc(OC)c(OC)cc1/C=C/C(=O)c1ccc(/C=C/c2ccc(O)cc2)cc1,IC50,Plasmodium falciparum [1],10 µM
COc1ccc(/C=C/C(=O)c2ccc(/C=C/c3ccccc3)cc2)cc1OC,IC50,Plasmodium falciparum [1],29.5 µM
COc1cc(OC)c(OC)cc1/C=C/C(=O)c1ccc(/C=C/c2cc(OC)c(O)c(OC)c2)cc1,IC50,[2],37.5 µM
same,growth inhibition (GI),Plasmodium falciparum [3],inactive
same,Activity,Plasmodium falciparum [4],Active
same,inhibition,Plasmodium falciparum [5],inactive
same,Ratio IC50,[6],2.9
same,Activity,Plasmodium falciparum [7],inactive
same,Activity,Plasmodium falciparum [8],Active
same,IC50,Plasmodium falciparum [9],6.4 µM
same,growth inhibition (GI),Plasmodium falciparum [10],Active
same,Activity,Plasmodium falciparum [11],Active
same,Activity,Plasmodium falciparum [12],Active
same,Activity,Plasmodium falciparum [13],Active
same,growth inhibition (GI),Plasmodium falciparum [14],inactive
same,IC50,Plasmodium falciparum [15],1.4 µM
same,growth inhibition (GI),Plasmodium falciparum [16],Active
same,Activity,Plasmodium falciparum [17],Active
same,Activity,Plasmodium falciparum [18],Active
same,growth inhibition (GI),Plasmodium falciparum [19],Active
same,Activity,Plasmodium falciparum [20],Active
same,Activity,Plasmodium falciparum [21],Active
same,Activity,Plasmodium falciparum [22],Active
same,IC50,Plasmodium falciparum [1],2.2 µM
same,selectivity ratio,[23],42.3
same,growth inhibition (GI),Plasmodium falciparum [24],inactive
same,inhibition,Plasmodium falciparum [25],inactive
same,Activity,Plasmodium falciparum [26],Active
same,Ratio IC50,[27],0.64
same,growth inhibition (GI),Plasmodium falciparum [28],Active
same,growth inhibition (GI),Plasmodium falciparum [29],Active
same,selectivity ratio,[30],45.5
COc1cc(OC)c(/C=C/C(=O)c2ccc(/C=C/c3cc(OC)c(O)c(OC)c3)cc2)c(OC)c1,IC50,Plasmodium falciparum [1],16 µM
COc1ccc(/C=C/C(=O)c2ccc(/C=C/c3ccccc3)cc2)cc1,IC50,Plasmodium falciparum [1],> 100 µM
COc1cc(OC)c(OC)cc1/C=C/C(=O)c1ccc(/C=C/c2cc(OC)c(OS(=O)(=O)c3cc(Cl)cc(Cl)c3)c(OC)c2)cc1,IC50,Plasmodium falciparum [1],> 100 µM
COc1cc(/C=C/c2ccc(/C=C/c3cc(OC)c(O)c(OC)c3)cc2)cc(OC)c1O,IC50,Plasmodium falciparum [1],11 µM
O=C(/C=C/c1cccs1)c1ccc(/C=C/c2ccccc2)cc1,IC50,Plasmodium falciparum [1],36.3 µM
COc1ccc(/C=C/C(=O)c2ccc(/C=C/c3cc(OC)c(O)c(OC)c3)cc2)cc1,IC50,Plasmodium falciparum [1],15 µM
COc1cc(OC)c(OC)cc1/C=C/C(=O)c1ccc(/C=C/c2ccc(Cl)cc2)cc1,IC50,Plasmodium falciparum [1],> 100 µM
COc1ccc(C(=O)/C=C/c2ccc(/C=C/c3cc(OC)c(O)c(OC)c3)cc2)cc1,IC50,Plasmodium falciparum [1],50 µM
COc1cc(OC)c(OC)cc1/C=C/C(=O)c1ccc(/C=C/c2cc(OC)c(OC)c(OC)c2)cc1,IC50,[2],20.5 µM
same,Ratio IC50,[6],0.5
same,IC50,Plasmodium falciparum [9],2.6 µM
same,IC50,Plasmodium falciparum [15],2.08 µM
same,IC50,Plasmodium falciparum [1],5.2 µM
same,selectivity ratio,[23],> 38.5
same,Ratio IC50,[27],0.4
same,selectivity ratio,[30],29.8
COc1ccc(/C=C/c2cc(OC)c(O)c(OC)c2)cc1,IC50,Plasmodium falciparum [1],> 100 µM
